Results on 19 molecules are retold here after ChEMBL document CHEMBL5257020, “Discovery of a 9-mer Cationic Peptide (LTX-315) as a Potential First in Class Oncolytic Peptide” (J Med Chem, 2016).

pIC50: −log10 of the molar value. Where a SMILES comes first, the peptide text is derived from it. [ ]: non-standard residue; d: D form. ξ: configuration not given here. ξAla(9-anthryl) = NC(Cc1c2ccccc2cc2ccccc12)C(=O)O; Dip = N[C@H](C(=O)O)C(c1ccccc1)c1ccccc1; ξBip = NC(Cc1ccc(-c2ccccc2)cc1)C(=O)O; ξDip = NC(C(=O)O)C(c1ccccc1)c1ccccc1; ξ1Nal = NC(Cc1cccc2ccccc12)C(=O)O; ξ2Nal = NC(Cc1ccc2ccccc2c1)C(=O)O; ξOrn = NCCCC(N)C(=O)O; ξDab = NCCC(N)C(=O)O; ξDap = NCC(N)C(=O)O

Data set [1] can be described thus: Cytotoxicity against human MRC5 cells assessed as inhibition of cell proliferation incubated for 4 hrs by MTT assay. In kind it is toxicity, cell-based. An outline of the steps: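 MRC-5 human embryonic lung fibroblasts cultured in MEM with 2 mM L-glutamine and 10% FBS, without antibiotics, at 37 °C in humidified 5% CO2. Cultures were tested for mycoplasma. IC50 from three or more independent measurements, given as mean ± SD.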

The next data set relates to A20. The experiment in a line: Cytotoxicity against mouse A20 lymphoma cells assessed as inhibition of cell proliferation incubated for 4 hrs by MTT assay. In kind it is functional, cell-based. As to conditions: A20, 4 h. An outline of the steps:
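Murine A20 cells cultured in RPMI-1640 with 2 mM L-glutamine, 1.5 g/L sodium bicarbonate, 4.5 g/L glucose, 10 mM HEPES, 1.0 mM sodium pyruvate, 0.05 mM 2-mercaptoethanol and 10% FBS, without antibiotics, at 37 °C, 5% CO2. IC50 from three or more independent measurements, given as mean ± SD.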

Data set [2] is described as follows: Cytotoxicity against mouse AT84 cells assessed as inhibition of cell proliferation incubated for 4 hrs by MTT assay. The class given is functional, cell-based. As to conditions: AT84, 4 h. On the technique in general: Formazan colour is commonly taken as a measure of viable cells.
A short description of data set [3]: Stability in pooled and cryopreserved human hepatocytes assessed as intrinsic clearance measured per 10^6 cells at 1 uM measured for 90 mins by LC-MS/MS analysis. The class given is ADME, cell-based, Hepatocyte. As to conditions: read-out: CLH. An outline of the steps:
(§1)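 Pooled cryopreserved hepatocytes at 0.5 million cells/mL, incubated at about 37 °C with 1 μM initial peptide. Supernatant after centrifugation analysed by LC–MS/MS (MRM) using a D-Trp7,9,10-substance P internal standard. Peak height was referenced to time zero, and t1/2 = −0.693/slope of ln concentration vs time. Clint = 0.693/t1/2 × Vinc per million cells. Testosterone, midazolam and 4-methylumbelliferone were the positive controls. Duplicates; mean of two experiments.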

Data set [4] can be described thus: Stability in pooled and cryopreserved rat hepatocytes assessed as intrinsic clearance measured per 10^6 cells at 1 uM measured for 90 mins by LC-MS/MS analysis. As to conditions: read-out: CLH. In kind it is ADME, cell-based, Hepatocyte. An outline of the steps:
as §1

The nature of data set [5]: Stability in pooled and cryopreserved human hepatocytes assessed as half life at 1 uM measured for 90 mins by LC-MS/MS analysis. In kind it is ADME, cell-based, Hepatocyte. The gist of the method:
(§2)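 Pooled cryopreserved rat or human hepatocytes, 0.5 million cells/mL, ~37 °C, peptide at 1 μM initial. Supernatants analysed by LC–MS/MS with peak height referenced to time zero. t1/2 = −0.693/slope of ln concentration vs time. Duplicate experiments. Testosterone, midazolam and 4-methylumbelliferone served as metabolic-competence controls.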

Data set [6] is described as follows: Stability in pooled and cryopreserved rat hepatocytes assessed as half life at 1 uM measured for 90 mins by LC-MS/MS analysis. In kind it is ADME, cell-based, Hepatocyte. The gist of the method: as §2

By IC50 is commonly meant the concentration that inhibits the measured activity by half. As usually defined, the pIC50 is the negative decadic logarithm of the IC50, by convention in mol/L. For `NCC(N)C(=O)NC(CN)C(=O)N[C@@H](Cc1c[nH]c2ccccc12)C(=O)NC(C(=O)NC(CN)C(=O)NC(CN)C(=O)N[C@@H](Cc1c[nH]c2ccccc12)C(=O)N[C@@H](Cc1c[nH]c2ccccc12)C(=O)NC(CN)C(N)=O)C(c1ccccc1)c1ccccc1` (stereo not given in full) (H-[ξDap][ξDap]W[ξDip][ξDap][ξDap]WW[ξDap]-NH2), the IC50 at 4 h in data set [1] is 516 µM. In addition, the pIC50 with A20 is 4.17; in data set [2] it was 3.81.
As a reminder, the half-life is the time in which the quantity being followed falls by half. For the molecule `Cc1ncc2n1-c1ccc(Cl)cc1C(c1ccccc1F)=NC2` [MIDAZOLAM], the hepatocyte CLint at 1 µM in data set [3] is below 7 µL/min/1e6 cells; in data set [4] it was 51 µL/min/1e6 cells. The half-life at 1 µM in data set [5] was above 200 min; in data set [6], 27 min.
On to `NCCCC[C@H](NC(=O)[C@H](Cc1c[nH]c2ccccc12)NC(=O)[C@H](Cc1c[nH]c2ccccc12)NC(=O)[C@H](CCCCN)NC(=O)[C@H](CCCCN)NC(=O)C(Cc1cccc2ccccc12)NC(=O)[C@H](Cc1c[nH]c2ccccc12)NC(=O)[C@H](CCCCN)NC(=O)[C@@H](N)CCCCN)C(N)=O` (stereo not given in full) (H-KKW[ξ1Nal]KKWWK-NH2), for which the IC50 at 4 h in data set [1] worked out at 238 µM. The figures for the pIC50 (in the data set with A20; in data set [2]) were 4.62 and 4.58, respectively.
Taken in the same sequence, the figures for `NCCCC[C@H](NC(=O)[C@H](Cc1c[nH]c2ccccc12)NC(=O)[C@H](Cc1c[nH]c2ccccc12)NC(=O)[C@H](CCCCN)NC(=O)[C@H](CCCCN)NC(=O)C(Cc1ccc2ccccc2c1)NC(=O)[C@H](Cc1c[nH]c2ccccc12)NC(=O)[C@H](CCCCN)NC(=O)[C@@H](N)CCCCN)C(N)=O` (stereo not given in full) (H-KKW[ξ2Nal]KKWWK-NH2) were 257 µM, 4.59 and 4.53.
Consider `NCCCC[C@H](NC(=O)C(NC(=O)[C@H](Cc1c[nH]c2ccccc12)NC(=O)[C@H](CCCCN)NC(=O)[C@H](CCCCN)NC(=O)[C@H](Cc1c[nH]c2ccccc12)NC(=O)[C@H](Cc1c[nH]c2ccccc12)NC(=O)[C@@H](N)CCCCN)C(c1ccccc1)c1ccccc1)C(N)=O` (stereo not given in full) (H-KWWKKW[ξDip]K-NH2), for which the IC50 at 4 h in data set [1] amounted to 43.9 µM. Moreover, the pIC50 in the data set with A20 is 4.87.
Take `NCCCC(N)C(=O)NC(CCCN)C(=O)N[C@@H](Cc1c[nH]c2ccccc12)C(=O)NC(C(=O)NC(CCCN)C(=O)NC(CCCN)C(=O)N[C@@H](Cc1c[nH]c2ccccc12)C(=O)N[C@@H](Cc1c[nH]c2ccccc12)C(=O)NC(CCCN)C(N)=O)C(c1ccccc1)c1ccccc1` (stereo not given in full) (H-[ξOrn][ξOrn]W[ξDip][ξOrn][ξOrn]WW[ξOrn]-NH2): the IC50 at 4 h in data set [1] stood at 323 µM. Besides, the pIC50 in the data set on A20 is 4.66; in data set [2] it was 4.64.
Taken in the same sequence, the figures for `NCCCC[C@H](NC(=O)[C@H](Cc1c[nH]c2ccccc12)NC(=O)[C@H](Cc1c[nH]c2ccccc12)NC(=O)[C@H](CCCCN)NC(=O)[C@H](CCCCN)NC(=O)[C@@H](NC(=O)[C@H](Cc1c[nH]c2ccccc12)NC(=O)[C@H](CCCCN)NC(=O)[C@@H](N)CCCCN)C(c1ccccc1)c1ccccc1)C(N)=O` (H-KKW[Dip]KKWWK-NH2) were above 347 µM, 3.87 and 3.95.
Taken in the same sequence, the figures for `NCCC(N)C(=O)NC(CCN)C(=O)N[C@@H](Cc1c[nH]c2ccccc12)C(=O)NC(C(=O)NC(CCN)C(=O)NC(CCN)C(=O)N[C@@H](Cc1c[nH]c2ccccc12)C(=O)N[C@@H](Cc1c[nH]c2ccccc12)C(=O)NC(CCN)C(N)=O)C(c1ccccc1)c1ccccc1` (stereo not given in full) (H-[ξDab][ξDab]W[ξDip][ξDab][ξDab]WW[ξDab]-NH2) were 97.7 µM, 5.08 and 4.84.
For `NCCCC[C@H](NC(=O)C(NC(=O)[C@H](Cc1c[nH]c2ccccc12)NC(=O)[C@H](CCCCN)NC(=O)[C@H](CCCCN)NC(=O)C(NC(=O)[C@H](Cc1c[nH]c2ccccc12)NC(=O)[C@H](CCCCN)NC(=O)[C@@H](N)CCCCN)C(c1ccccc1)c1ccccc1)C(c1ccccc1)c1ccccc1)C(N)=O` (stereo not given in full) (H-KKW[ξDip]KKW[ξDip]K-NH2), in data set [1], the IC50 at 4 h was 80 µM. Besides, the pIC50 is 4.92 in the data set with A20 and 4.82 in data set [2].
The like results for `NCCCC[C@H](NC(=O)[C@H](Cc1c[nH]c2ccccc12)NC(=O)[C@H](Cc1c[nH]c2ccccc12)NC(=O)[C@H](CCCCN)NC(=O)[C@H](CCCCN)NC(=O)[C@H](Cc1c[nH]c2ccccc12)NC(=O)[C@H](Cc1c[nH]c2ccccc12)NC(=O)[C@H](CCCCN)NC(=O)[C@@H](N)CCCCN)C(N)=O` (H-KKWWKKWWK-NH2) were, in that order, above 357 µM, 4.43 and 4.51.
With `NCCCC[C@H](NC(=O)[C@H](Cc1c[nH]c2ccccc12)NC(=O)[C@H](Cc1c[nH]c2ccccc12)NC(=O)[C@H](CCCCN)NC(=O)[C@H](CCCCN)NC(=O)C(NC(=O)[C@H](Cc1c[nH]c2ccccc12)NC(=O)[C@H](CCCCN)NC(=O)[C@@H](N)CCCCN)C(c1ccccc1)c1ccccc1)C(N)=O` (stereo not given in full) (H-KKW[ξDip]KKWWK-NH2), the half-inhibitory concentration (IC50) at 4 h in data set [1] was 287 µM. The values for the pIC50 (in the data set with A20; in data set [2]) were 4.59 and 4.61, respectively.
In the case of `NCCCC[C@H](NC(=O)[C@H](Cc1c[nH]c2ccccc12)NC(=O)[C@H](Cc1c[nH]c2ccccc12)NC(=O)[C@H](CCCCN)NC(=O)[C@H](CCCCN)NC(=O)[C@H](Cc1c[nH]c2ccccc12)NC(=O)C(NC(=O)[C@H](CCCCN)NC(=O)[C@@H](N)CCCCN)C(c1ccccc1)c1ccccc1)C(N)=O` (stereo not given in full) (H-KK[ξDip]WKKWWK-NH2), the IC50 at 4 h in data set [1] worked out at 488 µM. The negative-log IC50 (pIC50) in the data set on A20 was 4.29; in data set [2] it was 4.44.
For `C[C@]12CC[C@H]3[C@@H](CCC4=CC(=O)CC[C@@]43C)[C@@H]1CC[C@@H]2O` [TESTOSTERONE], the hepatocyte CLint at 1 µM in data set [3] came out at 333 µL/min/1e6 cells; in data set [4], 811 µL/min/1e6 cells.
`NCCCC[C@H](NC(=O)[C@H](Cc1c[nH]c2ccccc12)NC(=O)[C@H](Cc1c[nH]c2ccccc12)NC(=O)[C@H](CCCCN)NC(=O)[C@H](CCCCN)NC(=O)C(Cc1c2ccccc2cc2ccccc12)NC(=O)[C@H](Cc1c[nH]c2ccccc12)NC(=O)[C@H](CCCCN)NC(=O)[C@@H](N)CCCCN)C(N)=O` (stereo not given in full) (H-KKW[ξAla(9-anthryl)]KKWWK-NH2): in data set [1], the 50% inhibitory concentration (IC50) at 4 h worked out at 40 µM. Further, the pIC50 is 5.03 in the data set with A20 and 4.96 in data set [2].
In the case of `Cc1cc(=O)oc2cc(O)ccc12` [HYMECROMONE], the hepatocyte CLint at 1 µM in data set [3] worked out at 127 µL/min/1e6 cells; in data set [4] it was 373 µL/min/1e6 cells. In addition, the half-life at 1 µM in data set [5] stood at 11 min; in data set [6], 4 min.
Regarding `NCCCC[C@H](NC(=O)C(NC(=O)[C@H](Cc1c[nH]c2ccccc12)NC(=O)[C@H](CCCCN)NC(=O)[C@H](CCCCN)NC(=O)[C@H](Cc1c[nH]c2ccccc12)NC(=O)[C@@H](N)Cc1c[nH]c2ccccc12)C(c1ccccc1)c1ccccc1)C(N)=O` (stereo not given in full) (H-WWKKW[ξDip]K-NH2), the IC50 at 4 h in data set [1] was determined as 53.2 µM. For the same molecule, in the data set on A20, the pIC50 is 4.69.
For `NCCCC[C@H](NC(=O)[C@H](Cc1c[nH]c2ccccc12)NC(=O)C(NC(=O)[C@H](CCCCN)NC(=O)[C@H](CCCCN)NC(=O)[C@H](Cc1c[nH]c2ccccc12)NC(=O)[C@H](Cc1c[nH]c2ccccc12)NC(=O)[C@H](CCCCN)NC(=O)[C@@H](N)CCCCN)C(c1ccccc1)c1ccccc1)C(N)=O` (stereo not given in full) (H-KKWWKK[ξDip]WK-NH2), the IC50 at 4 h in data set [1] is 102 µM. The pIC50 is 4.91 in the data set with A20 and 4.60 in data set [2].
Taken in the same sequence, the figures for `NCCCC[C@H](NC(=O)[C@H](Cc1c[nH]c2ccccc12)NC(=O)[C@H](Cc1c[nH]c2ccccc12)NC(=O)[C@H](CCCCN)NC(=O)[C@H](CCCCN)NC(=O)C(Cc1ccc(-c2ccccc2)cc1)NC(=O)[C@H](Cc1c[nH]c2ccccc12)NC(=O)[C@H](CCCCN)NC(=O)[C@@H](N)CCCCN)C(N)=O` (stereo not given in full) (H-KKW[ξBip]KKWWK-NH2) were 174 µM, 4.73 and 4.56.
For `NCCCC[C@H](NC(=O)C(NC(=O)[C@H](Cc1c[nH]c2ccccc12)NC(=O)[C@H](CCCCN)NC(=O)[C@H](CCCCN)NC(=O)[C@@H](N)Cc1c[nH]c2ccccc12)C(c1ccccc1)c1ccccc1)C(N)=O` (stereo not given in full) (H-WKKW[ξDip]K-NH2), the IC50 at 4 h in data set [1] was determined as 460 µM. In the data set on A20, the pIC50 was 3.61.
